Experimental data reported in paper PMC5836871 (Journal of Clinical Pharmacology, 2017).
“And” between values parts separate entries of the source, which are not always exact repeats. Equal entries are not always repeated. Where two headings read alike, the source gives them in different places. Marks after values point to notes of the source that are not given here. Each block holds one compound with its values, some of them ahead of it.

What was measured:
[1] = cited from earlier work
[2] = type: in vitro ADME, human; settings: for Protein-bound fraction, mean ± SD: plasma spiked with 100 ng/mL 14C-labeled compound
In short: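 Predose plasma from Child-Pugh A, Child-Pugh B and matched healthy subjects was spiked ex vivo with 100 ng/mL [14C]-labelled test compound or its [14C]-labelled metabolite. Binding was measured in vitro by equilibrium dialysis, with radioactivity quantified by liquid scintillation counting. The protein-bound fraction is reported as the group mean ± SD.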

Safety and tolerability = type: in vivo, human
In short: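 Open-label, parallel-group, matched-group phase 1 study in adults aged 18–79 with BMI 18.5–34 kg/m2 (Child-Pugh A, Child-Pugh B, and healthy subjects matched by age, weight, race, smoking and sex). Each subject took one oral soft-gelatin capsule with 240 mL water, fed. AEs were recorded from dosing to the end of the 28-day follow-up and coded by MedDRA v17.1. Relatedness was judged by the investigator.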

P‐glycoprotein = settings: cited from earlier work
[3] = type: in vivo, human; settings: for fe0–72 (fraction excreted unchanged in urine), gMean (gCV%) / AUC0–∞ of metabolite, gMean (gCV%) / Cmax of metabolite, gMean (gCV%) / t1/2, gMean (gCV%): single oral nintedanib 100 mg
In short: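 Single oral 100 mg dose of test compound as soft-gelatin capsule, fed. Adults 18–79 y, BMI 18.5–34 kg/m2: Child-Pugh A (score 5–6) or B (7–9) hepatic impairment, plus matched healthy controls. Plasma sampled to day 8 for parent and metabolites. AUC0–∞, Cmax and AUC0–tz compared by log-scale ANOVA (hepatic status fixed, matched pair random); other parameters descriptive.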

[4] = ref BI, data on file, cited from earlier work
[5] = single 100 mg dose, Child-Pugh A (n = 8)
[6] = single 100 mg dose, Child-Pugh B (n = 8)
[7] = single 100 mg dose, Healthy (n = 17)
[8] = Child-Pugh A subjects vs healthy subjects
[9] = Child-Pugh A vs matched healthy subjects
[10] = Child-Pugh A, Child-Pugh B, healthy subjects
[11] = Child-Pugh B subjects vs healthy subjects
[12] = Child-Pugh B vs matched healthy subjects
[13] = Child-Pugh A matched healthy subjects (n = 8)
[14] = Child-Pugh B matched healthy subjects (n = 8)

Protein-bound fraction ([2]; across the groups): > 99% | Exposure, fold higher than in healthy subjects [3, 8]: ~2 fold | AUC0–tz, adjusted gMean ratio [3, 9]: 216.8% | AUC0–∞, adjusted gMean ratio [3, 9]: 215.4% | Cmax, adjusted gMean ratio [3, 9]: 221.8% | Renal clearance, comparison across groups [3, 10]: comparable across groups | Exposure, fold higher than in healthy subjects [3, 11]: ~8 fold | AUC0–tz, adjusted gMean ratio [3, 12]: 870.7% | AUC0–∞, adjusted gMean ratio [3, 12]: 867.1% | Cmax, adjusted gMean ratio [3, 12]: 761.0% | Time at which Cmax was reached, range ([3]; individual range across all groups): 1 to 8 h | Median time at which Cmax was reached ([3]; medians across Child-Pugh A, Child-Pugh B and healthy subjects): 3 to 4 h | fe0–72 (fraction excreted unchanged in urine), gMean (gCV%) ([3]; Child-Pugh A (n = 8)): 0.204 (96.2) % | fe0–72 (fraction excreted unchanged in urine), gMean (gCV%) [3, 13]: 0.102 (37.9) % | fe0–72 (fraction excreted unchanged in urine), gMean (gCV%) ([3]; Child-Pugh B (n = 7)): 0.543 (31.7)^b % | fe0–72 (fraction excreted unchanged in urine), gMean (gCV%) [3, 14]: 0.0945 (28.7) %
Compound: COC(=O)c1ccc2c(c1)NC(=O)/C2=C(\Nc1ccc(N(C)C(=O)CN2CCN(C)CC2)cc1)c1ccccc1 [Nintedanib]
Time of absorption (delay by food) ([1]; after food intake): ~4 h | Terminal half-life [1]: 10 to 15 h | Time of absorption (delay by food) ([1]; fasted conditions): approximately 2 hours | Exposure increase when administered after food intake ([1]; fed vs fasted): approximately 20% | Total body clearance ([1]; healthy subjects): 1390 mL/min | Elimination through biliary/fecal excretion ([1]; in vivo): > 90% | Absolute bioavailability ([1]; nintedanib 100 mg in healthy volunteers): approximately 5% | Time to steady state ([1]; of dosing): ≤ 7 days | Time to maximum plasma concentration ([1]; oral administration): 2 to 4 h | Severe or serious AEs (Safety and tolerability; all groups, single 100 mg dose): No severe or serious AEs were reported | Tolerability (Safety and tolerability; all groups, single dose of 100 mg): well tolerated | Diarrhea (Safety and tolerability; [5]): 0 n (%) | Headache (Safety and tolerability; [5]): 0 n (%) | Nausea (Safety and tolerability; [5]): 0 n (%) | Pruritus (Safety and tolerability; [5]): 0 n (%) | Skin irritation (Safety and tolerability; [5]): 0 n (%) | Vomiting (Safety and tolerability; [5]): 0 n (%) | Diarrhea (Safety and tolerability; [6]): 1 (12.5) n (%) | Headache (Safety and tolerability; [6]): 0 n (%) | Nausea (Safety and tolerability; [6]): 1 (12.5) n (%) | Pruritus (Safety and tolerability; [6]): 1 (12.5) n (%) | Skin irritation (Safety and tolerability; [6]): 1 (12.5) n (%) | Subjects with any AE (Safety and tolerability; [6]): 3 n (%) and 3 (37.5) n (%) | Vomiting (Safety and tolerability; [6]): 0 n (%) | Diarrhea (Safety and tolerability; [7]): 0 n (%) | Headache (Safety and tolerability; [7]): 1 (5.9) n (%) | Nausea (Safety and tolerability; [7]): 2 (11.8) n (%) | Pruritus (Safety and tolerability; [7]): 0 n (%) | Skin irritation (Safety and tolerability; [7]): 0 n (%) | Subjects with any AE (Safety and tolerability; [7]): 3 n (%) and 3 (17.6) n (%) | Vomiting (Safety and tolerability; [7]): 1 (5.9) n (%) | P-glycoprotein substrate (P‐glycoprotein): substrate of P‐glycoprotein | Time to maximum plasma concentrations ([4]; Asian (n = 39) and European (n = 32) patients with impaired hepatic function and advanced HCC): 2 to 3 h | Exposure, fold higher in group II compared with group I ([4]; group II: ALT or AST >2 to ≤5 × ULN or Child-Pugh score 7, group I: ALT and AST ≤ 2 × ULN and Child-Pugh score 5–6): ~2 fold

Protein-bound fraction, mean ± SD ([2]; Child-Pugh A (n = 8)): 81.2 ± 3.6% | Protein-bound fraction, mean ± SD ([2]; Child-Pugh B (n = 8)): 82.4 ± 5.5% | Protein-bound fraction, mean ± SD ([2]; Healthy (n = 17)): 85.0 ± 3.0% | Exposure, fold higher than in healthy subjects [3, 8]: ~2 fold | AUC0–∞, fold higher than in healthy subjects [3, 11]: ~17 fold | Cmax, fold higher than in healthy subjects [3, 11]: 9 fold | AUC0–∞ of metabolite, gMean (gCV%) ([3]; Child-Pugh A (n = 8)): 216 (81.8) ng∙h/mL | Cmax of metabolite, gMean (gCV%) ([3]; Child-Pugh A (n = 8)): 17.4 (47.1) ng/mL | t1/2, gMean (gCV%) ([3]; Child-Pugh A (n = 8)): 39.1 (53.8) h | AUC0–∞ of metabolite, gMean (gCV%) [3, 13]: 86.8 (48.8) ng∙h/mL | Cmax of metabolite, gMean (gCV%) [3, 13]: 7.55 (56.2) ng/mL | t1/2, gMean (gCV%) [3, 13]: 24.7 (65.1) h | AUC0–∞ of metabolite, gMean (gCV%) ([3]; Child-Pugh B (n = 8)): 1190 (86.4) ng∙h/mL | Cmax of metabolite, gMean (gCV%) ([3]; Child-Pugh B (n = 8)): 60.7 (75.2) ng/mL | t1/2, gMean (gCV%) ([3]; Child-Pugh B (n = 8)): 46.9 (16.6) h | AUC0–∞ of metabolite, gMean (gCV%) [3, 14]: 70.4 (38.7) ng∙h/mL | Cmax of metabolite, gMean (gCV%) [3, 14]: 6.47 (57.5) ng/mL | t1/2, gMean (gCV%) [3, 14]: 23.6 (50.1) h
Compound: CN1CCN(CC(=O)N(C)c2ccc(N/C(=C3\C(=O)Nc4cc(C(=O)O)ccc43)c3ccccc3)cc2)CC1 [BIBF 1202]

AUC0–∞, fold higher than in healthy subjects [3, 8]: ~1.5 fold | Cmax, comparison across groups [3, 10]: comparable across groups | AUC0–∞, fold higher than in healthy subjects [3, 11]: ~3.5 fold | AUC0–∞ of metabolite, gMean (gCV%) ([3]; Child-Pugh A (n = 8)): 1040 (95.9) ng∙h/mL | Cmax of metabolite, gMean (gCV%) ([3]; Child-Pugh A (n = 8)): 15.1 (113) ng/mL | t1/2, gMean (gCV%) ([3]; Child-Pugh A (n = 8)): 41.1 (45.5) h | AUC0–∞ of metabolite, gMean (gCV%) [3, 13]: 657 (66.8) ng∙h/mL | Cmax of metabolite, gMean (gCV%) [3, 13]: 11.4 (62.0) ng/mL | t1/2, gMean (gCV%) [3, 13]: 31.9 (34.1) h | AUC0–∞ of metabolite, gMean (gCV%) ([3]; Child-Pugh B (n = 8)): 2650 (285) ng∙h/mL | Cmax of metabolite, gMean (gCV%) ([3]; Child-Pugh B (n = 8)): 19.6 (201) ng/mL | t1/2, gMean (gCV%) ([3]; Child-Pugh B (n = 8)): 57.4 (114) h | AUC0–∞ of metabolite, gMean (gCV%) [3, 14]: 761 (69.1) ng∙h/mL | Cmax of metabolite, gMean (gCV%) [3, 14]: 12.7 (76.2) ng/mL | t1/2, gMean (gCV%) [3, 14]: 28.3 (21.9) h
Compound: CN1CCN(CC(=O)N(C)c2ccc(N/C(=C3\C(=O)Nc4cc(C(=O)O[C@@H]5O[C@H](C(=O)O)[C@@H](O)[C@H](O)[C@H]5O)ccc43)c3ccccc3)cc2)CC1 [BIBF 1202 glucuronide]
